In ChEMBL document CHEMBL1124709, “Synthesis and antiviral activity of 3'-heterocyclic substituted 3'-deoxythymidines” (1990):

Assays:
Type in all cases: functional
[1] = test system: C3H/3T3; assay: Minimum cytotoxic concentration required to inhibit MSV-induced transformation of C3H/3T3 cells; settings: Mus musculus
Method in brief: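 Murine embryo fibroblast C3H/3T3 cells examined under the microscope. The value is the minimum concentration at which an alteration of normal cell morphology was seen.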

[2] = test system: C3H/3T3; assay: Inhibitory effect on MSV-induced transformation of C3H/3T3 cells; settings: Mus musculus, read-out: ED50 (the source's name)
Method in brief: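 Murine embryo fibroblast C3H/3T3 cells infected with Moloney murine sarcoma virus; the read-out is inhibition of virus-induced cell transformation.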

[3] = test system: MT4; assay: Effective dose of compound required to achieve 50% protection of MT-4 cells against the cytopathic effect of HIV; settings: Homo sapiens, read-out: ED50 (the source's name)
Method in brief: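 HIV-1 strain HTLV-III_B in human MT-4 cells; the read-out is inhibition of virus-induced cytopathic effect. ED50 is the dose giving 50% protection of the cells.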

[4] = test system: MT4; assay: Cytotoxic dose required to reduce the viability of normal uninfected MT-4 cells by 50%; settings: Homo sapiens, read-out: CD50 (the source's name)

Row | Structure (SMILES) | MCC [1] [µM] | EC50 [2] [µM] | EC50 [3] [µM] | CC50 [4] [µM]
1 | Cc1cn([C@H]2C[C@@H](n3cncn3)[C@@H](CO)O2)c(=O)[nH]c1=O | > 100 | > 100 | > 500 | > 500
2 | Cc1cn([C@@H]2O[C@H](CO)[C@H](n3cccn3)C2O)c(=O)[nH]c1=O (stereo partly drawn) | > 100 | > 100 | > 100 | > 100
3 | Cc1cn([C@@H]2O[C@H](CO)[C@H](n3cncn3)C2O)c(=O)[nH]c1=O (stereo partly drawn) | > 100 | > 100 | > 500 | > 500
4 | Cc1cn([C@H]2C[C@@H](NC=O)[C@@H](CO)O2)c(=O)[nH]c1=O | > 100 | > 100 | > 100 | 66
5 | Cc1cn([C@H]2C[C@@H](n3ccnc3)[C@@H](CO)O2)c(=O)[nH]c1=O | > 100 | > 100 | > 500 | > 500
6 | Cc1cn([C@@H]2O[C@H](CO)C[C@H]2n2cncn2)c(=O)[nH]c1=O | > 100 | > 100 | > 500 | > 500
7 | Cc1cn([C@H]2C[C@@H](n3cnnc3)[C@@H](CO)O2)c(=O)[nH]c1=O | > 100 | > 100 | > 5 | 4.8
8 | Cc1cn([C@@H]2O[C@H](CO)[C@H](n3ccnc3)C2O)c(=O)[nH]c1=O (stereo partly drawn) | > 100 | > 100 | > 500 | > 500
9 | Cc1cn([C@H]2C[C@@H](n3cccn3)[C@@H](CO)O2)c(=O)[nH]c1=O | > 100 | > 100 | > 500 | > 500
10 | Cc1cn([C@H]2C[C@@H](n3ccnn3)[C@@H](CO)O2)c(=O)[nH]c1=O | > 100 | > 100 | > 500 | > 500
11 | Cc1cn([C@@H]2O[C@H](CO)[C@@H](O)C2n2cncn2)c(=O)[nH]c1=O (stereo partly drawn) | > 100 | > 100 | > 500 | > 500
12 | Cc1cn([C@H]2C[C@@H](n3cccc3)[C@@H](CO)O2)c(=O)[nH]c1=O | > 100 | 91 | 201 | > 500
